Test results taken from ChEMBL document CHEMBL1148339, “Synthesis, structure-activity relationships, and drug resistance of beta-d-3'-fluoro-2',3'-unsaturated nucleosides as anti-HIV Agents” (J Med Chem, 2004).
pEC50, pIC50: −log10 of the molar value.

Assays:
CCRF-CEM = assay: Cytotoxicity against T-lymphoblastoid cell line (CEM); format: functional, cell-based; conditions: Homo sapiens
Outline: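 CEM T-lymphoblastoid cells in log phase, seeded 2.5 × 10³ cells/well with 10-fold serial dilutions of compound, 4 days at 37 °C in humidified 5% CO₂/air.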

[1] = Cytotoxicity against human peripheral blood mononuclear cells (PBMC); format: functional, cell-based
Outline: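 Uninfected PHA-stimulated human PBM cells from seronegative donors (Ficoll–Hypaque), 5 × 10⁴ cells/well, 10-fold serial compound dilutions, 5 days at 37 °C in 5% CO₂/air. MTT assay read at 570 nm; IC50 by median effect method.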

Vero [2] = assay: Cytotoxicity against vero cell line; format: functional, cell-based; conditions: Chlorocebus sabaeus
Outline: (§1)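 Log-phase Vero (African green monkey kidney) cells seeded 5 × 10³ cells/well with 10-fold serial compound dilutions, cultured 3 days at 37 °C, humidified 5% CO₂/air.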

[3] = system: Human immunodeficiency virus 1; assay: Effective concentration against HIV-1 in human peripheral blood mononuclear cells (PBMC); format: functional, organism-based
Outline: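 PBM cells infected in bulk for 1 h with HIV-1 LAI (100 TCID50/1 × 10⁷ cells, flask, or 200 TCID50/6 × 10⁵ cells/well), then cultured 5 days at 37 °C with 10-fold compound dilutions in IL-2 medium. Supernatant virus pelleted; RT activity measured with poly(rA)·oligo(dT) and [³H]TTP, 2 h 37 °C. EC50/EC90 by median effect method.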

[4] = system: Human immunodeficiency virus 1; assay: Effective concentration against M184V HIV-1 virus in human peripheral blood mononuclear cells
[5] = t1/2 (half life) period was determined; format: ADME
[6] = system: Human immunodeficiency virus 1; assay: Effective concentration against Wild Type HIV-1 virus in human peripheral blood mononuclear cells
Vero [7] = assay: Cytotoxicity against Vero cell line; format: functional, cell-based; conditions: Chlorocebus sabaeus; outline: as §1
[8] = system: adenosine deaminase (ADA); assay: Ability to get deaminated by adenosine deaminase (ADA); Expressed as t1/2; format: ADME, Bos taurus; conditions: cattle
Outline: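 Calf intestinal mucosa adenosine deaminase, 0.15 units, in phosphate buffer pH 7.4 at 25 °C; substrate at 20 μM. Deamination followed by UV absorbance at 265 nm, with substrate concentration derived from absorbance change over time to give half-life.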

[9] = t1/2 (half life) period was determined; No decomposition observed up to 7 days; format: ADME; conditions: 168 h

**Q.** With `Nc1ncnc2c1ncn2[C@@H]1C=C(F)[C@H](CO)O1` as the compound, how does the pIC50 (CCRF-CEM) read?
**A.** < 4.00

**Q.** And the pIC50 [1]?
**A.** < 4.00

**Q.** And the pIC50 (Vero [2])?
**A.** < 4.00

**Q.** And the pEC50 [3]?
**A.** < 4.00

**Q.** With `Nc1ccn([C@H]2C=C(F)[C@@H](CO)O2)c(=O)n1` as the compound, how does the pIC50 (CCRF-CEM) read?
**A.** < 4.00

**Q.** And the pEC50 [4]?
**A.** 4.71

**Q.** What about the half-life [5] of the same compound?
**A.** 48 h

**Q.** What about the pIC50 [1] of the same compound?
**A.** < 4.00

**Q.** And the pIC50 (Vero [2])?
**A.** < 4.00

**Q.** And the pEC50 [3]?
**A.** 5.64

**Q.** And the pEC50 [6]?
**A.** 5.64

**Q.** With `Nc1ccn([C@H]2C=C[C@@H](CO)O2)c(=O)n1` as the compound, how does the half-life [5] read?
**A.** 1 h

**Q.** And the pIC50 [1]?
**A.** 4.19

**Q.** What about the pEC50 [3] of the same compound?
**A.** 8.30

**Q.** Which results are given for `OC[C@H]1O[C@@H](n2cnc3c(O)ncnc32)C=C1F`?
**A.** pIC50 (CCRF-CEM): 4.11; pIC50 [1]: < 4.00; pIC50 (Vero [2]): < 4.00; pEC50 [3]: 4.89

**Q.** With `Nc1nc(O)c2ncn([C@H]3C=C(F)[C@@H](CO)O3)c2n1` as the compound, how does the pIC50 (CCRF-CEM) read?
**A.** < 4.00

**Q.** And the pIC50 [1]?
**A.** < 4.00

**Q.** And the pIC50 (Vero [2])?
**A.** 4.12

**Q.** What about the pEC50 [3] of the same compound?
**A.** 4.35

**Q.** Which results are given for `Cc1cn([C@H]2C=C(F)[C@@H](CO)O2)c(=O)[nH]c1=O`?
**A.** pIC50 (CCRF-CEM): < 4.00; pIC50 (Vero [7]): < 4.00; pIC50 [1]: < 4.00; pEC50 [3]: < 4.00

**Q.** For `Nc1ncnc2c1ncn2[C@H]1C=C[C@@H](CO)O1`, which half-life [8] is on record?
**A.** 4460 min

**Q.** With `O=c1ccn(C2C=C(F)C(CO)O2)c(=O)[nH]1` (stereo not given) as the compound, how does the pIC50 (CCRF-CEM) read?
**A.** < 4.00

**Q.** What about the pIC50 [1] of the same compound?
**A.** < 4.00

**Q.** What about the pIC50 (Vero [2]) of the same compound?
**A.** 4.08

**Q.** And the pEC50 [3]?
**A.** < 4.00

**Q.** Which half-life [8] does the source give for `Nc1ncnc2c1ncn2[C@@H]1O[C@H](CO)C=C1F` here?
**A.** 42 min

**Q.** With `Nc1ncnc2c1ncn2[C@H]1C=C(F)[C@@H](CO)O1` as the compound, how does the pIC50 (CCRF-CEM) read?
**A.** < 4.00

**Q.** What about the pIC50 [1] of the same compound?
**A.** < 4.00

**Q.** What about the half-life [8] of the same compound?
**A.** 56 min

**Q.** What about the pIC50 (Vero [2]) of the same compound?
**A.** < 4.00

**Q.** What about the pEC50 [3] of the same compound?
**A.** 5.18

**Q.** With `Nc1ccn([C@@H]2O[C@H](CO)C=C2F)c(=O)n1` as the compound, how does the T1/2 [9] read?
**A.** Infinity

**Q.** With `Nc1nc(=O)n([C@H]2C=C(F)[C@@H](CO)O2)cc1F` as the compound, how does the pIC50 (CCRF-CEM) read?
**A.** < 4.00

**Q.** And the pIC50 [1]?
**A.** < 4.00

**Q.** What about the pIC50 (Vero [2]) of the same compound?
**A.** < 4.00

**Q.** And the pEC50 [3]?
**A.** 5.03

**Q.** With `Nc1nc(=O)n([C@@H]2C=C(F)[C@H](CO)O2)cc1F` as the compound, how does the pIC50 (CCRF-CEM) read?
**A.** < 4.00

**Q.** What about the pIC50 [1] of the same compound?
**A.** < 4.00

**Q.** And the pIC50 (Vero [2])?
**A.** < 4.00

**Q.** What about the pEC50 [3] of the same compound?
**A.** 7.74

**Q.** With `Nc1ccn([C@@H]2C=C(F)[C@H](CO)O2)c(=O)n1` as the compound, how does the pIC50 (CCRF-CEM) read?
**A.** < 4.00

**Q.** And the pEC50 [4]?
**A.** 5.62

**Q.** And the pIC50 [1]?
**A.** 4.06

**Q.** What about the pIC50 (Vero [2]) of the same compound?
**A.** < 4.00

**Q.** What about the pEC50 [3] of the same compound?
**A.** 7.05

**Q.** What about the pEC50 [6] of the same compound?
**A.** 7.05

**Q.** With `Nc1ncnc2c1ncn2[C@@H]1O[C@H](CO)[C@@H](O)[C@H]1O` [ADENOSINE] as the compound, how does the half-life [8] read?
**A.** 0.5 min

**Q.** With `Cc1cn([C@H]2C[C@H](N=[N+]=[N-])[C@@H](CO)O2)c(=O)[nH]c1=O` [ZIDOVUDINE] as the compound, how does the pEC50 [4] read?
**A.** 8.57

**Q.** What about the pEC50 [6] of the same compound?
**A.** 8.39
